Source: ChEMBL document CHEMBL1157421, “Tenacigenin B derivatives reverse P-glycoprotein-mediated multidrug resistance inHepG2/Dox cells” (J Nat Prod, 2008)
Active and inactive are the calls of the source. The calls are words filed in the database; no cut-off is given here.

What was measured:
HepG2 [1] = assay: Reversal of P-glycoprotein-mediated drug resistance in human HepG2 cells assessed as increase in sensitivity at 25.2 uM in presence of doxorubicin; format: cell-based
How it was run: (§1)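 SRB growth-inhibition assay in HepG2 or doxorubicin-selected Pgp-overexpressing HepG2/Dox cells. Cells grown in RPMI 1640 with 10% FBS at 37 °C, 5% CO2. HepG2/Dox cells kept in 1.2 µM doxorubicin and grown drug-free for at least 7 days before use. IC50 of anticancer drug determined with or without modulator. Sensitivity fold = IC50 ratio. At least three repeats, mean ± SD.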

HepG2 [2] = assay: Reversal of P-glycoprotein-mediated drug resistance in human HepG2 cells assessed as increase in sensitivity at 25.2 uM in presence of vinblastine; format: cell-based; how it was run: as §1
HepG2 [3] = assay: Reversal of P-glycoprotein-mediated drug resistance in human HepG2 cells assessed as increase in sensitivity at 25.2 uM in presence of puromycin; format: cell-based; how it was run: as §1
HepG2 [4] = assay: Reversal of P-glycoprotein-mediated drug resistance in human HepG2 cells assessed as increase in sensitivity at 25.2 uM in presence of paclitaxel; format: cell-based; how it was run: as §1
[5] = Increase in doxorubicin uptake in multidrug resistance human HepG2/Dox cells assessed as cellular fluorescence at 10 ug/ml; format: functional
How it was run: (§2)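 Doxorubicin accumulation. About 1 × 10^6 HepG2/Dox cells in medium were given 10 µM doxorubicin with or without test agent and held at 37 °C for 40 min. Cells were washed in ice-cold PBS and fluorescence was read by flow cytometry. Increase (%) = 100 × (FT − FC)/FC; verapamil 10 µM served as positive control. Three experiments, mean ± SD.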

[6] = Increase in doxorubicin uptake in multidrug resistance human HepG2/Dox cells assessed as cellular fluorescence at 20 ug/ml; format: functional; how it was run: as §2
[7] = Increase in doxorubicin uptake in multidrug resistance human HepG2/Dox cells assessed as cellular fluorescence at 40 ug/ml; format: functional; how it was run: as §2
HepG2/Dox [8] = assay: Inhibition of Pgp-mediated Rh123 accumulation in multidrug resistance human HepG2/Dox cells at 40 ug/ml; format: cell-based
How it was run: (§3)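 Rh-123 efflux. About 1 × 10^6 HepG2/Dox cells were loaded with 5 µg/mL Rh-123 at 37 °C for 1 h and washed in ice-cold PBS. They then effluxed for 1 h at 37 °C in dye-free medium with 0-80 µg/mL test agent, and retained fluorescence was read by flow cytometry. Percentage increase over control was calculated; verapamil 15 µM served as positive control. Three experiments, mean ± SD.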

HepG2/Dox [9] = assay: Inhibition of Pgp-mediated Rh123 accumulation in multidrug resistance human HepG2/Dox cells at 80 ug/ml; format: cell-based; how it was run: as §3
HepG2/Dox [10] = assay: Effect on P-glycoprotein expression in multidrug resistance human HepG2/Dox cells at 20 ug/ml after 72 hrs; format: functional, cell-based
How it was run: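 Western blot for Pgp. HepG2/Dox cells were incubated with 0, 5, 10 or 20 µg/mL test agent for 72 h, with untreated HepG2 as comparator. Lysates (50 µg total protein) were resolved on 10% SDS-PAGE and Pgp was detected by antibody labeling.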

HepG2/Dox [11] = assay: Reversal of P-glycoprotein-mediated multidrug resistance in human HepG2/Dox cells assessed as increase in sensitivity at 25.2 uM in presence of doxorubicin; format: cell-based; how it was run: as §1
HepG2/Dox [12] = assay: Reversal of P-glycoprotein-mediated multidrug resistance in human HepG2/Dox cells assessed as increase in sensitivity at 12.6 uM in presence of doxorubicin; format: cell-based; how it was run: as §1
HepG2/Dox [13] = assay: Reversal of P-glycoprotein-mediated multidrug resistance in human HepG2/Dox cells assessed as increase in sensitivity at 25.2 uM in presence of vinblastine; format: cell-based; how it was run: as §1
HepG2/Dox [14] = assay: Reversal of P-glycoprotein-mediated multidrug resistance in human HepG2/Dox cells assessed as increase in sensitivity at 12.6 uM in presence of vinblastine; format: cell-based; how it was run: as §1
HepG2/Dox [15] = assay: Reversal of P-glycoprotein-mediated multidrug resistance in human HepG2/Dox cells assessed as increase in sensitivity at 25.2 uM in presence of puromycin; format: cell-based; how it was run: as §1
HepG2/Dox [16] = assay: Reversal of P-glycoprotein-mediated multidrug resistance in human HepG2/Dox cells assessed as increase in sensitivity at 12.6 uM in presence of puromycin; format: cell-based; how it was run: as §1
[17] = Cell cycle arrest in multidrug resistant human HepG2/Dox cells assessed as accumulation in subG1 phase at 20 ug/ml; format: functional, cell-based
How it was run: (§4)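 Flow-cytometric cell-cycle profiling. About 2 × 10^5 cells were seeded per dish and left overnight, then exposed to medium with or without drug for 48 h. Cells were fixed in 70% EtOH at -20 °C overnight and treated with RNase A (100 µg/mL, 37 °C, 30 min). They were then stained with propidium iodide (40 µg/mL final) at room temperature for 5-10 min and read on a FACSCalibur.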

[18] = Cell cycle arrest in multidrug resistant human HepG2/Dox cells assessed as accumulation in G0/G1 phase at 20 ug/ml; format: functional, cell-based; how it was run: as §4
[19] = Cell cycle arrest in multidrug resistant human HepG2/Dox cells assessed as accumulation in S phase at 20 ug/ml; format: functional, cell-based; how it was run: as §4
[20] = Cell cycle arrest in multidrug resistant human HepG2/Dox cells assessed as accumulation in G2/M phase at 20 ug/ml; format: functional, cell-based; how it was run: as §4
[21] = Effect on doxorubicin-induced cell cycle arrest in multidrug resistance human HepG2/Dox cells assessed as accumulation in subG1 phase at 5 ug/ml; format: functional; how it was run: as §4
[22] = Effect on doxorubicin-induced cell cycle arrest in multidrug resistance human HepG2/Dox cells assessed as accumulation in G0/G1 phase at 5 ug/ml; format: functional; how it was run: as §4
[23] = Effect on doxorubicin-induced cell cycle arrest in multidrug resistance human HepG2/Dox cells assessed as accumulation in S phase at 5 ug/ml; format: functional; how it was run: as §4
[24] = Effect on doxorubicin-induced cell cycle arrest in multidrug resistance human HepG2/Dox cells assessed as accumulation in G2/M phase at 5 ug/ml; format: functional; how it was run: as §4
[25] = Effect on doxorubicin-induced cell cycle arrest in multidrug resistance human HepG2/Dox cells assessed as accumulation in subG1 phase at 10 ug/ml; format: functional; how it was run: as §4
HepG2/Dox [26] = assay: Reversal of P-glycoprotein-mediated multidrug resistance in human HepG2/Dox cells assessed as increase in sensitivity at 25.2 uM in presence of paclitaxel; format: cell-based; how it was run: as §1
HepG2/Dox [27] = assay: Reversal of P-glycoprotein-mediated multidrug resistance in human HepG2/Dox cells assessed as increase in sensitivity at 12.6 uM in presence of paclitaxel; format: cell-based; how it was run: as §1
[28] = Effect on doxorubicin-induced cell cycle arrest in multidrug resistance human HepG2/Dox cells assessed as accumulation in G0/G1 phase at 10 ug/ml; format: functional; how it was run: as §4
[29] = Effect on doxorubicin-induced cell cycle arrest in multidrug resistance human HepG2/Dox cells assessed as accumulation in S phase at 10 ug/ml; format: functional; how it was run: as §4
[30] = Effect on doxorubicin-induced cell cycle arrest in multidrug resistance human HepG2/Dox cells assessed as accumulation in G2/M phase at 10 ug/ml; format: functional; how it was run: as §4
[31] = Effect on doxorubicin-induced cell cycle arrest in multidrug resistance human HepG2/Dox cells assessed as accumulation in subG1 phase at 20 ug/ml; format: functional; how it was run: as §4
[32] = Effect on doxorubicin-induced cell cycle arrest in multidrug resistance human HepG2/Dox cells assessed as accumulation in G0/G1 phase at 20 ug/ml; format: functional; how it was run: as §4
[33] = Effect on doxorubicin-induced cell cycle arrest in multidrug resistance human HepG2/Dox cells assessed as accumulation in S phase at 20 ug/ml; format: functional; how it was run: as §4
[34] = Effect on doxorubicin-induced cell cycle arrest in multidrug resistance human HepG2/Dox cells assessed as accumulation in G2/M phase at 20 ug/ml; format: functional; how it was run: as §4
HepG2 [35] = assay: Growth inhibition of doxorubicin-sensitive human HepG2 cells at 80 uM; format: functional
How it was run: (§5)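 SRB growth assay. HepG2 and HepG2/Dox cells were grown in RPMI 1640 with 10% FBS at 37 °C and 5% CO2; resistant cells were kept drug-free for at least 7 days before use. IC50 was taken from the SRB assay, with at least three repeats, reported as mean ± SD.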

[36] = Growth inhibition of multidrug resistant human HepG2/Dox cells at 80 uM; format: functional; how it was run: as §5

For `C/C=C(\C)C(=O)O[C@@H]1[C@@H](OC(C)=O)[C@]2(C)[C@H](C(C)=O)CC[C@@]23O[C@]32CC[C@H]3C[C@@H](O[C@H]4C[C@@H](OC)[C@H](O[C@@H]5O[C@H](C)[C@@H](O)[C@@H](OC)[C@H]5O)[C@@H](C)O4)CC[C@]3(C)[C@@H]12` [TENACISSIMOSIDE A], the Ratio IC50 (HepG2 [1]) was 1.1, the Ratio IC50 (HepG2 [2]) was 1.1 and the Ratio IC50 (HepG2 [3]) was 1.1. It also gave a Ratio IC50 (HepG2 [4]) of 1.1, an Activity [5] of 18% and an Activity [6] of 28%. The Activity [7] was 41%, the inhibition (HepG2/Dox [8]) was 50% and the inhibition (HepG2/Dox [9]) was 90%. For the same compound, the Activity (HepG2/Dox [10]) was “inactive”, the Ratio IC50 (HepG2/Dox [11]) was 17.9 and the Ratio IC50 (HepG2/Dox [12]) was 7.8. It also gave a Ratio IC50 (HepG2/Dox [13]) of 10, a Ratio IC50 (HepG2/Dox [14]) of 2.4 and a Ratio IC50 (HepG2/Dox [15]) of 11.2. For the same compound, the Ratio IC50 (HepG2/Dox [16]) was 7, the Activity [17] was 3% and the Activity [18] was 49.3%. The Activity [19] was 7.2%, the Activity [20] was 32% and the Activity [21] was 3.5%. For the same compound, the Activity [22] was 39.8%, the Activity [23] was 6.8% and the Activity [24] was 44.2%. It also gave an Activity [25] of 3.5%, a Ratio IC50 (HepG2/Dox [26]) of 5.8 and a Ratio IC50 (HepG2/Dox [27]) of 4.7. It also gave an Activity [28] of 24.9%, an Activity [29] of 6.3% and an Activity [30] of 63.6%. For the same compound, the Activity [31] was 7.6%, the Activity [32] was 8.9% and the Activity [33] was 5.1%. It also gave an Activity [34] of 73%, an inhibition at 80 µM (HepG2 [35]) of 50% and an inhibition at 80 µM [36] of 50%.
